# From PubChem
# Ecoli WT expand: blocks growth of wild type E. coli BW25113. OD600 absorbance. growth inhibition, % at 100 µM. 98,000 tested, 0.15% active;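 active = growth inhibition above about 50% at one test dose, limit read from the data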;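 also: growth measured after 20 h incubation at 37 °C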
# PostGolgi yeast: growth inhibition of a yeast mutant, post-Golgi transport screen. post-Golgi transport phenotypic cell assay. 98,000 tested, 0.9% active. AID 739. inhibition, % at 10 µM;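 also: yeast cells grown in 1536-well plates; yeast grown about 18 h at 30C before absorbance read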
# Pyk2 oligo antag: blocks oligomerization of human Pyk2 in cells. Q293 cells, Pyk2 FERM NanoBiT luminescence; active compounds read low. 99,000 tested, 0.83% active. z-score (the deposit names both 25 µM and 10 µM);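 active = Z-score of -3 or lower, scaled per plate to the spread of control and sample wells; inactive = z-score above -3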;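 also: negative z-score means lost luminescence so less FERM oligomerization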
# Ecoli tolC: E. coli tolC mutant growth inhibition; AID 573; 65,000 tested, 2.2% active; E. coli BW25113 tolC mutant growth, OD615; growth inhibition, % at 10 µM (by protocol);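 active = growth inhibition at or above a cutoff equal to the mean over every tested compound plus 3 SD, cut at about 60% in these data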;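 also: growth measured after 20 h incubation at 37 °C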
#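 Material: E. coli BW25113 ΔtolC::kan, tolC deletion mutant strain. Measure: percent growth inhibition. Schedule: 37 °C, 20 h exposure. Doses: single-point testing at 10 µM. Signal: A615 absorbance measurement. Buffer or medium: kanamycin-containing LB broth (50 µg/mL).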
# PostGolgi ctrl: yeast control strain growth, post-Golgi counter-screen | efflux-deficient yeast background strain, growth absorbance A615, 16 h | inhibition, % at 10 µM | 98,000 tested, 5% active | AID 738
# Cav3 T inh: blocks human Cav3.2 T-type calcium channel; Cav3.2-expressing cells, Fluo-4 calcium fluorescence FDSS; active compounds read low; O95180; 100,000 tested, 4% active; B-score at 10 µM;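 active = single-dose well whose peak fluorescence ratio is a statistical outlier from its plate by either plate-standardised score or position-corrected B-score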
# * = called active by the depositor; / = no result given. The list is not random: actives were taken first. Their share in the collection is about 8.7%. Rule as the data show it, unless noted: active = inhibition above about 30%; inactive = the rest.
SMILES,Ecoli WT expand,PostGolgi yeast,Pyk2 oligo antag,Ecoli tolC,PostGolgi ctrl,Cav3 T inh
CC(C)(C)c1ccc(C(=O)OCCNC(=O)c2c(Cl)nc3ccccn23)cc1,-8,-2,-3.2*,/,37*,-1.9
CCOc1cc(C2C(C#N)=C(N)OC(C)=C2C(C)=O)c(Br)c(Br)c1OC(C)C (configuration not stated),/,/,-1.6,/,/,-5.3*
O=S(=O)(c1ccc(Cl)cc1)c1snnc1-c1ccccc1,2,6,-1.2,/,34*,-1.7
CCOC(=O)C1CCCN(S(=O)(=O)c2cc(OCC(N)=O)c(C)cc2Cl)C1 (configuration not stated),-2,-1,-1.2,17,33*,0.78
O=C(c1c(F)c(F)c(F)c(F)c1F)N1CCN(c2cccc(C(F)(F)F)c2)CC1,-14,9,0.85,49,17,/
C[C@H](NC(=O)c1ccccc1Cl)C(=O)OC(C(=O)Nc1cc(C(F)(F)F)ccc1Cl)c1ccccc1 (some centres not stated),-9,-4,-1.9,/,19,-8.4*
Cc1ccc(-n2c(SCc3cn4ccsc4n3)nc3ccccc3c2=O)cc1,-13,3,-2.9,60,22,-0.94
COc1ccc(C2Oc3ccccc3C3=C2C(c2cccs2)n2ncnc2N3)cc1 (configuration not stated),2,-14,-3.7*,/,19,-7.1*
Cc1ccc([N+](=O)[O-])cc1NC(=O)CN1CCC(C)CC1,19,1,3.4,/,8,/
N#Cc1ccccc1Sc1ccccc1C(=O)Nc1ccc(Br)cc1,-10,26,-3.5*,/,37*,/
COc1ccc(C2N=C(c3ccccc3)C(C)(C)N2O)cc1OC (configuration not stated),-3,-6,0.75,-8,0,-0.46
Cc1ccc2c(CC(=O)NCc3ccc4c(c3)OCO4)coc2c1,-5,-6,0.07,-19,-6,-4.6*
CCn1c(Cc2ccc(OC)cc2)nnc1SCC(=O)NC1CCCCC1,-4,7,0.11,-4,31*,0.81
CC(=O)c1ccc(NC(=O)c2cn(-c3ccccc3)nc2-c2ccncc2)cc1,/,/,-1.3,/,/,-0.095
COc1ccc(-c2[nH]ncc2-c2ccc(Cl)cc2)c(O)c1,18,15,-0.46,98*,49*,-0.87
COc1cccc(-c2nnc3n2N=C(c2cc(OC)ccc2OC)CS3)c1,-8,8,-1.8,/,37*,-1.8
O=CN/C=C/c1cc(O)ccc1O,/,/,/,/,/,0.66
CCCNC(=O)c1cn(CC)c2cc(N3CCN(C)CC3)c(F)cc2c1=O,100*,-3,-0.6,/,2,1.7
CC(=O)c1ccc(N2CCC(c3cc(-c4ccc(Cl)cc4)n[nH]3)CC2)c([N+](=O)[O-])c1,-12,41*,-2.5,/,43*,0.053
CCN(CC)CCN1C(=O)C(=O)/C(=C(/O)c2cccc(OC)c2)C1c1ccccn1 (configuration not stated),0,5,-0.53,-16,1,0.27
COC(=O)c1cn(NC(=O)c2ccc(OC)c(OC)c2)c(=O)c2ccccc12,-4,18,0.16,/,0,-0.28
O=C(CN1CCC(O)(c2ccc3c(c2)OCO3)CC1)OC1CCCCC1,2,-5,0.39,-4,41*,0.038
CC(C)NC(=O)CN(C(=O)CCC(=O)Nc1ccccn1)c1ccc(F)c(Cl)c1,1,2,-0.27,-10,3,-0.73
Cc1sc2nc(C3CC3)nc(SCC(=O)N3CCc4ccccc4C3)c2c1C,-5,14,0.57,/,37*,/
COc1ccc(OC)c(Nc2nc(-c3sc(C)nc3C)cs2)c1,-14,0,-1.6,7,48*,-0.67
SMILES,Ecoli WT expand,PostGolgi yeast,Pyk2 oligo antag,Ecoli tolC,PostGolgi ctrl,Cav3 T inh
O=c1c([N+](=O)[O-])c(NC2CCCCC2)c2ccccc2n1-c1ccccc1,/,/,-3.7*,/,/,0.18
FC(F)Oc1cccc2cccnc12,6,-1,0.42,-17,0,0.076
Clc1ccc(C2=Nn3c(nnc3-c3cc(-c4ccccc4)n[nH]3)SC2)cc1,2,5,-1.2,/,10,-4.1
O=C1CCCc2ccccc2N1Cc1c(Cl)cccc1Cl,5,8,-0.91,/,41*,/
CCCOc1cccc(C(=O)Nc2cc(NC(=O)c3ccco3)ccc2OC)c1,-14,-4,-0.37,49,41*,-6.4*
CC(C)c1ccc(NC(=O)C2CC(=O)N=C(N)S2)cc1 (configuration not stated),7,3,-0.26,0,-9,0.17
O=C(NCc1ccccc1)c1ccc(CN2CCOCC2)cc1,-5,5,-0.98,-10,23,-0.24
O=C(C1CCCO1)N1CCN(S(=O)(=O)c2ccccc2)CC1 (configuration not stated),-6,-16,-0.35,-6,36*,-0.022
CC(=O)COc1ccccc1OC(=O)c1ccco1,1,0,0.55,/,8,0.12
COc1ccc(/C=N/NC(=O)c2ccn[nH]2)cc1COc1ccc(Cl)cc1Cl,-2,0,-2.5,/,62*,0.69
O=C(O)CCn1cnc2ccccc2c1=O,-2,-4,0.96,-26,8,-0.02
CC(C)(C)c1ccc(-c2nnc(SCCN3C(=O)c4ccccc4C3=O)o2)cc1,-5,-3,0.95,/,33*,-1.3
COc1ccc2c(CC#N)c[nH]c2c1,14,4,-0.33,-25,16,-0.35
O=C1c2cc(CO)cc(O)c2C(=O)c2c(O[C@@H]3OC(CO)[C@@H](O)[C@@H](O)[C@@H]3O)cccc21 (some centres not stated),/,/,/,/,/,1.7
OC(c1ccc(OCc2ccccc2)cc1)c1nnc(-c2ccccc2)o1 (configuration not stated),-9,-4,-1.5,/,26,/
COc1cc([N+](=O)[O-])ccc1NC(=O)CCCOc1cccc(C)c1,-25,-11,0.02,/,17,-3.4*
O=C(NCc1ccco1)C(c1ccco1)N(C(=O)Cn1nnc2ccccc21)c1ccc2c(c1)CCC2 (configuration not stated),/,/,-1.8,58,/,-4.3*
O=C(NCc1ccc2c(c1)OCO2)c1ccc(CN2CCOCC2)cc1,6,4,0.17,-12,33*,0.16
CCn1cc(/C=N/NC(=O)c2ccc(C#N)cc2F)c2ccccc21,7,1,-0.82,/,2,0.67
Cc1nc2cc(-c3cccc(F)c3)nn2c(C)c1CCC(=O)NC(C)CCc1ccco1 (configuration not stated),-3,41*,/,27,30,-5.5*
O=C(CCn1cccc1)Nc1cccc(F)c1,15,7,0.08,-10,3,0.49
CS(=O)(=O)c1nc(-c2ccccc2)cc(C(F)(F)F)n1,19,26,0.41,20,51*,/
O=C(Nc1ccc(Cc2ccc(NC(=O)C3CC3)c(O)c2)cc1O)C1CC1,1,0,0.26,11,0,-1.4
O=C(CSc1cccc(C(F)(F)F)c1)NC(=O)NCc1ccco1,4,10,-0.17,15,21,-5.3*
Cc1cc(N2CCN(C(=O)c3ccco3)CC2)n2ncc(-c3ccccc3)c2n1,-4,101*,0.32,25,102*,2.6
Cc1cc(NCCN2CCOCC2)n2nc(C)c(-c3ccccc3)c2n1,-2,-1,-0.76,-7,-5,2.5
CCSc1nnc(NC(=O)c2cc(C)nc3ccccc23)s1,-3,-7,-0.17,/,39*,1.6
Cc1nc2c(-c3ccc(F)cc3)c(C)nn2c(C)c1CCC(=O)N1CCC(Cc2ccccc2)CC1,-13,5,/,/,32*,-6.2*
CCc1c(C(=O)N/N=C/c2ccc(C)o2)csc1C,/,/,-0.7,/,/,0.056
Cc1ccc2occ(C3N[C@H](C(=O)O)CS3)c(=O)c2c1 (some centres not stated),22,-7,-2,/,0,-0.84
